Measured values published in ChEMBL document CHEMBL3244060, “Methotrexate analogues. 8. Synthesis and biological evaluation of bisamide derivatives as potential prodrugs” (J Med Chem, 1977).
Converted amounts (≈) assume the structure as drawn. The source made the active and inactive calls. The rule behind the calls is not given here.

What was measured:
CCRF-CEM = test: Cytotoxicity against human CCRF-CEM cells assessed as growth inhibition; assay type: functional; conditions: read-out: ID50 (the source's name)
Mus musculus = test: Toxicity in mouse allografted with mouse L1210 cells at 15 to 525 mg/kg, ip qd administered every 3 days for 7 days; assay type: organism-based; design: dose 15-525 mg/kg, route intraperitoneal; conditions: in vivo
Summary of the method: (§1)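 Mice inoculated ip with 10^5 L1210 cells on day 0. Test agents injected ip in 10% Tween 80 on days 1, 4 and 7; doses 15 to 525 mg/kg. Positive control given as disodium salt in aqueous solution. Test groups of 5, control groups of 10-15. Median survival scored; %ILS = 100 × (T − C)/C.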

L1210 [1] = test: Antitumor activity against mouse L1210 cells allografted in mouse assessed as increase in life span at 15 to 525 mg/kg, ip qd administered every 3 days for 7 days; assay type: functional, organism-based; summary of the method: as §1
L1210 [2] = test: Antitumor activity against mouse L1210 cells allografted in mouse assessed as median survival time at 15 mg/kg, ip qd administered every 3 days for 7 days; assay type: functional; conditions: route intraperitoneal
Summary of the method: (§2)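 Mice were inoculated ip with 10^5 L1210 leukemia cells on day 0. Dosing was ip on days 1, 4 and 7 in 10% Tween 80, with the methotrexate disodium salt in water, over 15–525 mg/kg. Survival was recorded in days as the range and median per group, with 5 treated and 10-15 untreated controls.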

L1210 [3] = test: Antitumor activity against mouse L1210 cells allografted in mouse assessed as increase in life span at 15 mg/kg, ip qd administered every 3 days for 7 days relative to control; assay type: functional; conditions: route intraperitoneal
Summary of the method: (§3)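 L1210 cells (10^5) implanted ip in mice on day 0. Compounds given ip in 10% Tween 80 on days 1, 4 and 7, at doses from 15 to 525 mg/kg. Methotrexate was given as the disodium salt in aqueous solution. Groups had 5 treated and 10-15 control animals. %ILS = 100 × (T − C)/C, where T and C are median survival days of treated and control mice.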

L1210 [4] = test: Antitumor activity against mouse L1210 cells allografted in mouse assessed as median survival time at 25 mg/kg, ip qd administered every 3 days for 7 days; assay type: functional; conditions: route intraperitoneal; summary of the method: as §2
L1210 [5] = test: Antitumor activity against mouse L1210 cells allografted in mouse assessed as increase in life span at 25 mg/kg, ip qd administered every 3 days for 7 days relative to control; assay type: functional; conditions: route intraperitoneal; summary of the method: as §3
[6] = molecular target: Dihydrofolate reductase (Lactobacillus casei) (UniProt P00381); test: Inhibition of methotrexate-resistant Lactobacillus casei ATCC 7469 dihydrofolate reductase; conditions: Lacticaseibacillus casei
Chain of Dihydrofolate reductase (Lactobacillus casei) (P00381 whole entry): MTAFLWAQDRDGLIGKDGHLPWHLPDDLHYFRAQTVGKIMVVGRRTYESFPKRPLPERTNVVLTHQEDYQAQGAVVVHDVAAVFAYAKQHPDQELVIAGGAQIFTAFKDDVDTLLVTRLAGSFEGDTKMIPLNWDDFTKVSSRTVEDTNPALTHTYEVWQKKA

Serum = test: Prodrug conversion in rat whole serum assessed as formation of methotrexate measured after 1 hr by TLC analysis; assay type: ADME
Summary of the method: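 Fresh rat serum 0.9 mL plus compound 0.006 g in 0.1 mL Me2SO, incubated at 37 °C with gentle shaking for up to 24 h. Cooled on ice, diluted 1.5-fold with methanol to precipitate protein, centrifuged. Supernatant run on fluorescent cellulose TLC developed with 0.5 M phosphate buffer pH 7.4 to detect parent compound and metabolites.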

L1210 [7] = test: Antitumor activity against mouse L1210 cells allografted in mouse assessed as increase in life span at 0.18 mg/kg, sc administered daily up to death started on day 5 post tumor implantation relative to control; assay type: functional; conditions: 120 h, route subcutaneous
[8] = Cytotoxicity against RBL cells assessed as growth inhibition; assay type: functional; conditions: Rattus norvegicus, read-out: ID50 (the source's name)

Row | Structure (SMILES) | IC50 (CCRF-CEM) | Activity (Mus musculus) | Activity (L1210 [1]) | also measured
1 | COc1ccc(CCNC(=O)CC[C@H](NC(=O)c2ccc(N(C)Cc3cnc4nc(N)nc(N)c4n3)cc2)C(=O)NCCc2ccc(OC)c(OC)c2)cc1OC | > 10 µg/mL |  |  | 
2 | CN(Cc1cnc2nc(N)nc(N)c2n1)c1ccc(C(=O)N[C@@H](CCC(=O)N2CCCC2)C(=O)N2CCCC2)cc1 |  | Toxic | inactive | 
3 | CN(Cc1cnc2nc(N)nc(N)c2n1)c1ccc(C(=O)N[C@@H](CCC(=O)[O-])C(=O)[O-])cc1.[Na+].[Na+] [METHOTREXATE SODIUM] |  |  |  | MST (L1210 [2]): 15 days; ILS at 15 mg/kg (L1210 [3]): 66%; MST (L1210 [4]): 18 days; ILS at 25 mg/kg (L1210 [5]): 100%
4 | CCCCNC(=O)CC[C@H](NC(=O)c1ccc(N(C)Cc2cnc3nc(N)nc(N)c3n2)cc1)C(=O)NCCCC | > 10 µg/mL |  |  | 
5 | CN(C)CCCNC(=O)CC[C@H](NC(=O)c1ccc(N(C)Cc2cnc3nc(N)nc(N)c3n2)cc1)C(=O)NCCCN(C)C |  | Toxic | inactive | 
6 | CCCCOC(=O)CC[C@H](NC(=O)c1ccc(N(C)Cc2cnc3nc(N)nc(N)c3n2)cc1)C(=O)OCCCC | 0.032 µg/mL (≈ 0.0565 µM) |  |  | ID50 [6]: 5 ×10⁻⁷ M; Drug metabolism (Serum): metabolite_detected
7 | Nc1nc(N)c2nc(CNc3ccc(C(=O)N[C@@H](CCC(=O)O)C(=O)O)cc3)cnc2n1 [AMINOPTERIN] |  |  |  | ILS at 0.18 mg/kg (L1210 [7]): 30%
8 | CN(Cc1cnc2nc(N)nc(N)c2n1)c1ccc(C(=O)N[C@@H](CCC(=O)NC2CCCCC2)C(=O)NC2CCCCC2)cc1 | 1 µg/mL (≈ 1.62 µM) | Toxic | inactive | IC50 [8]: 0.22 µg/mL (≈ 0.357 µM)
9 | CN(C)CCNC(=O)CC[C@H](NC(=O)c1ccc(N(C)Cc2cnc3nc(N)nc(N)c3n2)cc1)C(=O)NCCN(C)C | > 10 µg/mL |  |  | 
